Experimental data taken from ChEMBL document CHEMBL1156810, “Synthesis and structure-activity relationships of azamacrocyclic C-X-C chemokine receptor 4 antagonists: analogues containing a single azamacrocyclic ring are potent inhibitors of T-cell tropic (X4) HIV-1 replication” (J Med Chem, 2010).

Assays:
[1] = system: Human immunodeficiency virus 1; assay: Antiviral activity against HIV1 3B infected in human MT4 cells assessed as inhibition of virus replication after 5 days by MTT assay; settings: Human immunodeficiency virus 1, 3B, MT4, 120 h
[2] = Therapeutic index, ratio of CC50 for human MT4 cells to EC50 for HIV1 3B; assay type: cell-based
Summary of the method: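 Selectivity index calculated as CC50 divided by EC50. Both come from parallel 5-day MTT viability assays in MT-4 cells, mock-infected or infected with HIV-1 IIIB at MOI 0.01.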

[3] = system: Human immunodeficiency virus 1; assay: Antiviral activity against HIV1 3B infected in human MT4 cells assessed as inhibition of virus replication after 4 days by MTT assay; assay type: functional, organism-based; settings: Human immunodeficiency virus 1, 3B, MT4, 96 h

Compound	EC50 [1] [nM]	further results
c1ccc(CNCc2ccc(CN3CCCNCCNCCCNCC3)cc2)nc1	9	selectivity ratio [2]: > 12000
c1ccc(CNCc2ccc(CN3CCCNCCNCCCNCC3)cc2)cc1	491	–
CN(Cc1ccc(CN2CCCNCCNCCCNCC2)cc1)Cc1ccccn1	416	–
c1ccc(CNCc2ccc(CC3CCNCCc4cccc(n4)CCNCC3)cc2)nc1	217	–
c1ccc(CCNCc2ccc(CN3CCCNCCNCCCNCC3)cc2)nc1	49100	–
Nc1ccc(CNCc2ccc(CN3CCCNCCNCCCNCC3)cc2)cc1	717	–
c1ccc(CNCc2ccc(CN3CCNCCc4cccc(n4)CCNCC3)cc2)nc1	1	–
c1ccc(CNCc2ccc(CN3CCNCCCCCCCNCC3)cc2)nc1	43	–
Nc1ccccc1CNCc1ccc(CN2CCCNCCNCCCNCC2)cc1	1820	–
c1ccc(CNCc2ccc(CN3CCNCCNCCc4cccc(c4)CC3)cc2)nc1	14100	–
c1cc(CNCc2ccc(CN3CCCNCCNCCCNCC3)cc2)ccn1	9980	–
c1ccc(CNCc2ccc(CC3CCNCCCCCCCNCC3)cc2)nc1	2180	–
Cc1cnc(CNCc2ccc(CN3CCCNCCNCCCNCC3)cc2)cn1	1900	–
c1ccc(CNCc2ccc(CN3CCNCCCSCCCNCC3)cc2)nc1	13	–
[O-][S+]1CCCNCCN(Cc2ccc(CNCc3ccccn3)cc2)CCNCCC1	485	–
FC1CCCNCCN(Cc2ccc(CNCc3ccccn3)cc2)CCNCCC1	1240	–
c1ccc(CNCc2ccc(CN3CCNCCNCCc4cccc(n4)CC3)cc2)nc1	63	–
c1ccc(CNCc2ccc(CN3CCNCCc4cccc(c4)CCNCC3)cc2)nc1	40	–
c1ccc(CNCc2ccc(CN3CCNCCc4cncc(c4)CCNCC3)cc2)nc1	104	–
c1ccc(CNCc2ccc(CC3CCNCCCOCCCNCC3)cc2)nc1	426	–
O=C1CN(Cc2ccc(CNCc3ccccn3)cc2)CCc2cccc(n2)CCCCCN1	126000	–
c1ccc(CNCc2ccc(CN3CCCCCCCNCCNCC3)cc2)nc1	11100	–
FC1(F)CCCNCCN(Cc2ccc(CNCc3ccccn3)cc2)CCNCCC1	920	–
c1cncc(CNCc2ccc(CN3CCCNCCNCCCNCC3)cc2)c1	8470	–
O=S1(=O)CCCNCCN(Cc2ccc(CNCc3ccccn3)cc2)CCNCCC1	11900	–
c1ccc(CNCc2ccc(CN3CCNCCCCCCc4cccc(n4)C3)cc2)nc1	–	EC50 [3]: 4560 nM
c1ccc(CNCc2ccc(CN3CCNCCCCCc4cccc(n4)CC3)cc2)nc1	1240	–
c1ccc(CNCc2ccc(CN3CCNCCCOCCCNCC3)cc2)nc1	4	–
c1cc(CN2CCCNCCNCCCNCC2)ccc1CN1CCCNCCNCCCNCC1 [PLERIXAFOR]	4	–
